{
  "source": "the RNAGym collection of RNA variant scans (doi:10.1002/anie.201605470)",
  "parents": {"B1": {"name": "Osa-1-4 twister ribozyme (parent)", "chain": "CCGCCUAACACUGCCAAUGCCGGUCCCAAGCCCGGAUAAAAGUGGAGGGGGCGG"}},
  "data": [
    {"variants_of": "B1", "assay": "self-cleavage, relative activity (ratio to wild type); higher = more cleavage; co-transcriptional", "summary_of_the_method": "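A DNA template for a 54-nucleotide Oryza sativa twister ribozyme was synthesised with 97 % wild-type base and 1 % of each other base at the 48 positions downstream of the cleavage site. It was transcribed in vitro for 2 h at 37 °C, allowing co-transcriptional self-cleavage, then reverse-transcribed with a template-switching oligonucleotide, PCR-amplified and deep-sequenced. Cleavage status was scored from reads with or without upstream sequence. Relative activity is fraction cleaved normalised to wild type.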", "values": [
      {"variant": "A29U G50C", "self-cleavage": 0.04},
      {"variant": "A29U G50U", "self-cleavage": 0.09},
      {"variant": "A29U G51A", "self-cleavage": 0.06},
      {"variant": "A29U G51C", "self-cleavage": 0.05},
      {"variant": "A29U G51U", "self-cleavage": 0.04},
      {"variant": "A29U G53A", "self-cleavage": 0.07},
      {"variant": "A29U G53C", "self-cleavage": 0.04},
      {"variant": "A29U G53U", "self-cleavage": 0.06},
      {"variant": "A29U G54A", "self-cleavage": 0.09},
      {"variant": "A29U G54C", "self-cleavage": 0.06},
      {"variant": "A29U G54U", "self-cleavage": 0.27},
      {"variant": "A29U U12A", "self-cleavage": 0.08},
      {"variant": "A29U U12C", "self-cleavage": 0.05},
      {"variant": "A29U U12G", "self-cleavage": 0.04},
      {"variant": "A29U U18A", "self-cleavage": 0.12},
      {"variant": "A29U U18C", "self-cleavage": 0.13},
      {"variant": "A29U U18G", "self-cleavage": 0.25},
      {"variant": "A29U U24A", "self-cleavage": 0.32},
      {"variant": "A29U U24C", "self-cleavage": 0.06},
      {"variant": "A29U U24G", "self-cleavage": 0.01},
      {"variant": "A29U U37A", "self-cleavage": 0.16},
      {"variant": "A29U U37C", "self-cleavage": 0.14},
      {"variant": "A29U U37G", "self-cleavage": 0.23},
      {"variant": "A29U U43A", "self-cleavage": 0.06},
      {"variant": "A29U U43C", "self-cleavage": 0.06},
      {"variant": "A29U U43G", "self-cleavage": 0.08},
      {"variant": "G30A", "self-cleavage": 0.04},
      {"variant": "G30A G34A", "self-cleavage": 0.11},
      {"variant": "G30A G34C", "self-cleavage": 0.05},
      {"variant": "G30A G34U", "self-cleavage": 0.04},
      {"variant": "G30A G35A", "self-cleavage": 0.05},
      {"variant": "G30A G35C", "self-cleavage": 0.03},
      {"variant": "G30A G35U", "self-cleavage": 0.04},
      {"variant": "G30A G42A", "self-cleavage": 0.04},
      {"variant": "G30A G42C", "self-cleavage": 0.03},
      {"variant": "G30A G42U", "self-cleavage": 0.02},
      {"variant": "G30A G44A", "self-cleavage": 0.04},
      {"variant": "G30A G44C", "self-cleavage": 0.04},
      {"variant": "G30A G44U", "self-cleavage": 0.04},
      {"variant": "G30A G45A", "self-cleavage": 0.03},
      {"variant": "G30A G45C", "self-cleavage": 0.02},
      {"variant": "G30A G45U", "self-cleavage": 0.02},
      {"variant": "G30A G47A", "self-cleavage": 0.03},
      {"variant": "G30A G47C", "self-cleavage": 0.02},
      {"variant": "G30A G47U", "self-cleavage": 0.02},
      {"variant": "G30A G48A", "self-cleavage": 0.01},
      {"variant": "G30A G48C", "self-cleavage": 0.02},
      {"variant": "G30A G48U", "self-cleavage": 0.01},
      {"variant": "G30A G49A", "self-cleavage": 0.02},
      {"variant": "G30A G49C", "self-cleavage": 0.02},
      {"variant": "G30A G49U", "self-cleavage": 0.03},
      {"variant": "G30A G50A", "self-cleavage": 0.04},
      {"variant": "G30A G50C", "self-cleavage": 0.04},
      {"variant": "G30A G50U", "self-cleavage": 0.04},
      {"variant": "G30A G51A", "self-cleavage": 0.04},
      {"variant": "G30A G51C", "self-cleavage": 0.02},
      {"variant": "G30A G51U", "self-cleavage": 0.04},
      {"variant": "G30A G53A", "self-cleavage": 0.03},
      {"variant": "G30A G53C", "self-cleavage": 0.03},
      {"variant": "G30A G53U", "self-cleavage": 0.04},
      {"variant": "G30A G54A", "self-cleavage": 0.05},
      {"variant": "G30A G54C", "self-cleavage": 0.04},
      {"variant": "G30A G54U", "self-cleavage": 0.06},
      {"variant": "G30A U12A", "self-cleavage": 0.03},
      {"variant": "G30A U12C", "self-cleavage": 0.03},
      {"variant": "G30A U12G", "self-cleavage": 0.02},
      {"variant": "G30A U18A", "self-cleavage": 0.07},
      {"variant": "G30A U18C", "self-cleavage": 0.04},
      {"variant": "G30A U18G", "self-cleavage": 0.06},
      {"variant": "G30A U24A", "self-cleavage": 0.03},
      {"variant": "G30A U24C", "self-cleavage": 0.03},
      {"variant": "G30A U24G", "self-cleavage": 0.01},
      {"variant": "G30A U37A", "self-cleavage": 0.03},
      {"variant": "G30A U37C", "self-cleavage": 0.03},
      {"variant": "G30A U37G", "self-cleavage": 0.05},
      {"variant": "G30A U43A", "self-cleavage": 0.04},
      {"variant": "G30A U43C", "self-cleavage": 0.02},
      {"variant": "G30A U43G", "self-cleavage": 0.04},
      {"variant": "G30C", "self-cleavage": 0.04},
      {"variant": "G30C G34A", "self-cleavage": 0.07},
      {"variant": "G30C G34C", "self-cleavage": 0.04},
      {"variant": "G30C G34U", "self-cleavage": 0.04},
      {"variant": "G30C G35A", "self-cleavage": 0.05},
      {"variant": "G30C G35C", "self-cleavage": 0.04},
      {"variant": "G30C G35U", "self-cleavage": 0.04},
      {"variant": "G30C G42A", "self-cleavage": 0.04},
      {"variant": "G30C G42C", "self-cleavage": 0.04},
      {"variant": "G30C G42U", "self-cleavage": 0.02},
      {"variant": "G30C G44A", "self-cleavage": 0.03},
      {"variant": "G30C G44C", "self-cleavage": 0.04},
      {"variant": "G30C G44U", "self-cleavage": 0.04},
      {"variant": "G30C G45A", "self-cleavage": 0.03},
      {"variant": "G30C G45C", "self-cleavage": 0.02},
      {"variant": "G30C G45U", "self-cleavage": 0.02},
      {"variant": "G30C G47A", "self-cleavage": 0.03},
      {"variant": "G30C G47C", "self-cleavage": 0.02},
      {"variant": "G30C G47U", "self-cleavage": 0.03},
      {"variant": "G30C G48A", "self-cleavage": 0.02},
      {"variant": "G30C G48C", "self-cleavage": 0.02},
      {"variant": "G30C G48U", "self-cleavage": 0.02},
      {"variant": "G30C G49A", "self-cleavage": 0.02},
      {"variant": "G30C G49C", "self-cleavage": 0.02},
      {"variant": "G30C G49U", "self-cleavage": 0.02},
      {"variant": "G30C G50A", "self-cleavage": 0.04},
      {"variant": "G30C G50C", "self-cleavage": 0.05},
      {"variant": "G30C G50U", "self-cleavage": 0.05},
      {"variant": "G30C G51A", "self-cleavage": 0.05},
      {"variant": "G30C G51C", "self-cleavage": 0.03},
      {"variant": "G30C G51U", "self-cleavage": 0.03},
      {"variant": "G30C G53A", "self-cleavage": 0.04},
      {"variant": "G30C G53C", "self-cleavage": 0.02},
      {"variant": "G30C G53U", "self-cleavage": 0.04},
      {"variant": "G30C G54A", "self-cleavage": 0.05},
      {"variant": "G30C G54C", "self-cleavage": 0.04},
      {"variant": "G30C G54U", "self-cleavage": 0.05},
      {"variant": "G30C U12A", "self-cleavage": 0.06},
      {"variant": "G30C U12C", "self-cleavage": 0.03},
      {"variant": "G30C U12G", "self-cleavage": 0.1},
      {"variant": "G30C U18A", "self-cleavage": 0.05},
      {"variant": "G30C U18C", "self-cleavage": 0.05},
      {"variant": "G30C U18G", "self-cleavage": 0.06},
      {"variant": "G30C U24A", "self-cleavage": 0.03},
      {"variant": "G30C U24C", "self-cleavage": 0.04},
      {"variant": "G30C U24G", "self-cleavage": 0.01},
      {"variant": "G30C U37A", "self-cleavage": 0.03},
      {"variant": "G30C U37C", "self-cleavage": 0.04},
      {"variant": "G30C U37G", "self-cleavage": 0.05},
      {"variant": "G30C U43A", "self-cleavage": 0.05},
      {"variant": "G30C U43C", "self-cleavage": 0.04},
      {"variant": "G30C U43G", "self-cleavage": 0.05},
      {"variant": "G30U", "self-cleavage": 0.04},
      {"variant": "G30U G34A", "self-cleavage": 0.04},
      {"variant": "G30U G34C", "self-cleavage": 0.05},
      {"variant": "G30U G34U", "self-cleavage": 0.04},
      {"variant": "G30U G35A", "self-cleavage": 0.04},
      {"variant": "G30U G35C", "self-cleavage": 0.03},
      {"variant": "G30U G35U", "self-cleavage": 0.04},
      {"variant": "G30U G42A", "self-cleavage": 0.04},
      {"variant": "G30U G42C", "self-cleavage": 0.03},
      {"variant": "G30U G42U", "self-cleavage": 0.02},
      {"variant": "G30U G44A", "self-cleavage": 0.04},
      {"variant": "G30U G44C", "self-cleavage": 0.04},
      {"variant": "G30U G44U", "self-cleavage": 0.05},
      {"variant": "G30U G45A", "self-cleavage": 0.03},
      {"variant": "G30U G45C", "self-cleavage": 0.02},
      {"variant": "G30U G45U", "self-cleavage": 0.02},
      {"variant": "G30U G47A", "self-cleavage": 0.03},
      {"variant": "G30U G47C", "self-cleavage": 0.01},
      {"variant": "G30U G47U", "self-cleavage": 0.03},
      {"variant": "G30U G48A", "self-cleavage": 0.02},
      {"variant": "G30U G48C", "self-cleavage": 0.02},
      {"variant": "G30U G48U", "self-cleavage": 0.02},
      {"variant": "G30U G49A", "self-cleavage": 0.02},
      {"variant": "G30U G49C", "self-cleavage": 0.02},
      {"variant": "G30U G49U", "self-cleavage": 0.03},
      {"variant": "G30U G50A", "self-cleavage": 0.03},
      {"variant": "G30U G50C", "self-cleavage": 0.05},
      {"variant": "G30U G50U", "self-cleavage": 0.05},
      {"variant": "G30U G51A", "self-cleavage": 0.05},
      {"variant": "G30U G51C", "self-cleavage": 0.03},
      {"variant": "G30U G51U", "self-cleavage": 0.03},
      {"variant": "G30U G53A", "self-cleavage": 0.04},
      {"variant": "G30U G53C", "self-cleavage": 0.03},
      {"variant": "G30U G53U", "self-cleavage": 0.04},
      {"variant": "G30U G54A", "self-cleavage": 0.03},
      {"variant": "G30U G54C", "self-cleavage": 0.03},
      {"variant": "G30U G54U", "self-cleavage": 0.05}
    ]}
  ]
}
